According to ChEMBL document CHEMBL1122089, “Synthesis and biological activity of some very hydrophobic superagonist analogues of luteinizing hormone-releasing hormone” (1982):

How the values were obtained:
Rattus norvegicus [1] = species on record: Rattus norvegicus; assay: Suppression of estrus cyclicity in rat.; type: functional
Summary of the method: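 Adult female Sprague-Dawley rats (~160 g), groups of 10, 14:10 light/dark, food and water ad libitum. Compound in 0.1% BSA-saline vehicle given sc twice daily (0800, 1630 h), 0.1 or 0.2 mL/injection, 14 consecutive days; at least four doses at 2-fold dilutions; vehicle and positive controls. Daily vaginal lavage; percent of rats in persistent diestrus from day 4 plotted against log dose; ED50 in µg/injection.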

Rattus norvegicus [2] = species on record: Rattus norvegicus; assay: Suppression of estrus cyclicity in rat relative to [D-Trp6, ProNHEt9].; type: functional

CCNC(=O)[C@@H]1CCCN1C(=O)[C@H](CCCN=C(N)N)NC(=O)[C@H](CC(C)C)N(C)C(=O)[C@@H](Cc1ccc2ccccc2c1)NC(=O)[C@H](Cc1ccc(O)cc1)NC(=O)[C@H](CO)NC(=O)[C@H](Cc1c[nH]c2ccccc12)NC(=O)[C@H](Cc1c[nH]cn1)NC(=O)[C@@H]1CCC(=O)N1
ED50 (Rattus norvegicus [1]): 0.12 µg
Potency (Rattus norvegicus [2]): 1.8

CCNC(=O)[C@@H]1CCCN1C(=O)[C@H](CCCN=C(N)N)NC(=O)[C@H](CC(C)C)NC(=O)[C@@H](Cc1ccc2ccccc2c1)NC(=O)[C@H](Cc1ccc(O)cc1)NC(=O)[C@H](CO)NC(=O)[C@H](Cc1cccc2ccccc12)NC(=O)[C@H](Cc1c[nH]cn1)NC(=O)[C@@H]1CCC(=O)N1
ED50 (Rattus norvegicus [1]): 0.16 µg
Potency (Rattus norvegicus [2]): 0.9

COc1cc(C[C@@H](NC(=O)[C@H](Cc2ccc(O)cc2)NC(=O)[C@H](CO)NC(=O)[C@H](Cc2c[nH]c3ccccc23)NC(=O)[C@H](Cc2c[nH]cn2)NC(=O)[C@@H]2CCC(=O)N2)C(=O)N[C@@H](CC(C)C)C(=O)N[C@@H](CCCN=C(N)N)C(=O)N2CCC[C@H]2C(=O)NCC(N)=O)cc(OC)c1OC
ED50 (Rattus norvegicus [1]): 0.09 µg
Potency (Rattus norvegicus [2]): 1.4

CCNC(=O)[C@@H]1CCCN1C(=O)[C@H](CCCN=C(N)N)NC(=O)[C@H](CC(C)C)NC(=O)[C@@H](CC(c1ccccc1)c1ccccc1)NC(=O)[C@H](Cc1ccc(O)cc1)NC(=O)[C@H](CO)NC(=O)[C@H](Cc1c[nH]c2ccccc12)NC(=O)[C@H](Cc1c[nH]cn1)NC(=O)[C@@H]1CCC(=O)N1
ED50 (Rattus norvegicus [1]): 0.11 µg
Potency (Rattus norvegicus [2]): 0.9

CC(C)C[C@H](NC(=O)[C@@H](Cc1ccc(-c2ccccc2)cc1)NC(=O)[C@H](Cc1ccc(O)cc1)NC(=O)[C@H](CO)NC(=O)[C@H](Cc1c[nH]c2ccccc12)NC(=O)[C@H](Cc1c[nH]cn1)NC(=O)[C@@H]1CCC(=O)N1)C(=O)N[C@@H](CCCN=C(N)N)C(=O)N1CCC[C@H]1C(=O)NCC(N)=O
Potency (Rattus norvegicus [2]): 1.4

CC(C)C[C@H](NC(=O)[C@@H](Cc1ccc2ccccc2c1)NC(=O)[C@H](Cc1ccc(O)cc1)NC(=O)[C@H](CO)NC(=O)[C@H](Cc1c[nH]c2ccccc12)NC(=O)[C@H](Cc1c[nH]cn1)NC(=O)[C@@H]1CCC(=O)N1)C(=O)N[C@@H](CCCN=C(N)N)C(=O)N1CCC[C@H]1C(=O)NCC(N)=O
ED50 (Rattus norvegicus [1]): 0.07 µg
Potency (Rattus norvegicus [2]): 1.9

Cc1cc(C)c(C[C@@H](NC(=O)[C@H](Cc2ccc(O)cc2)NC(=O)[C@H](CO)NC(=O)[C@H](Cc2c[nH]c3ccccc23)NC(=O)[C@H](Cc2c[nH]cn2)NC(=O)[C@@H]2CCC(=O)N2)C(=O)N[C@@H](CC(C)C)C(=O)N[C@@H](CCCN=C(N)N)C(=O)N2CCC[C@H]2C(=O)NCC(N)=O)c(C)c1
ED50 (Rattus norvegicus [1]): 0.07 µg
Potency (Rattus norvegicus [2]): 2

CC(C)C[C@H](NC(=O)[C@@H](Cc1ccc2ccccc2c1Br)NC(=O)[C@H](Cc1ccc(O)cc1)NC(=O)[C@H](CO)NC(=O)[C@H](Cc1c[nH]c2ccccc12)NC(=O)[C@H](Cc1c[nH]cn1)NC(=O)[C@@H]1CCC(=O)N1)C(=O)N[C@@H](CCCN=C(N)N)C(=O)N1CCC[C@H]1C(=O)NCC(N)=O
ED50 (Rattus norvegicus [1]): 0.15 µg
Potency (Rattus norvegicus [2]): 1

CC(C)C[C@H](NC(=O)[C@@H](CC1CCCCC1)NC(=O)[C@H](Cc1ccc(O)cc1)NC(=O)[C@H](CO)NC(=O)[C@H](Cc1c[nH]c2ccccc12)NC(=O)[C@H](Cc1c[nH]cn1)NC(=O)[C@@H]1CCC(=O)N1)C(=O)N[C@@H](CCCN=C(N)N)C(=O)N1CCC[C@H]1C(=O)NCC(N)=O
ED50 (Rattus norvegicus [1]): 0.3 µg
Potency (Rattus norvegicus [2]): 0.5

CCNC(=O)[C@@H]1CCCN1C(=O)[C@H](CCCN=C(N)N)NC(=O)[C@H](CC(C)C)NC(=O)[C@@H](Cc1c[nH]c2ccccc12)NC(=O)[C@H](Cc1ccc(O)cc1)NC(=O)[C@H](CO)NC(=O)[C@H](Cc1c[nH]c2ccccc12)NC(=O)[C@H](Cc1c[nH]cn1)NC(=O)[C@@H]1CCC(=O)N1
ED50 (Rattus norvegicus [1]): 0.14 µg
Potency (Rattus norvegicus [2]): 1

CC(C)C[C@H](NC(=O)[C@@H](Cc1ccc(C(F)(F)F)cc1)NC(=O)[C@H](Cc1ccc(O)cc1)NC(=O)[C@H](CO)NC(=O)[C@H](Cc1c[nH]c2ccccc12)NC(=O)[C@H](Cc1c[nH]cn1)NC(=O)[C@@H]1CCC(=O)N1)C(=O)N[C@@H](CCCN=C(N)N)C(=O)N1CCC[C@H]1C(=O)NCC(N)=O
ED50 (Rattus norvegicus [1]): 0.11 µg
Potency (Rattus norvegicus [2]): 1.4

Cc1cc(C)c(C[C@@H](NC(=O)[C@H](Cc2ccc(O)cc2)NC(=O)[C@H](CO)NC(=O)[C@H](Cc2c[nH]c3ccccc23)NC(=O)[C@H](Cc2c[nH]cn2)NC(=O)[C@@H]2CCC(=O)N2)C(=O)N(C)[C@@H](CC(C)C)C(=O)N[C@@H](CCCN=C(N)N)C(=O)N2CCC[C@H]2C(=O)NCC(N)=O)c(C)c1
Potency (Rattus norvegicus [2]): 1.1

CC(C)C[C@H](NC(=O)[C@@H](Cc1c(F)c(F)c(F)c(F)c1F)NC(=O)[C@H](Cc1ccc(O)cc1)NC(=O)[C@H](CO)NC(=O)[C@H](Cc1c[nH]c2ccccc12)NC(=O)[C@H](Cc1c[nH]cn1)NC(=O)[C@@H]1CCC(=O)N1)C(=O)N[C@@H](CCCN=C(N)N)C(=O)N1CCC[C@H]1C(=O)NCC(N)=O
ED50 (Rattus norvegicus [1]): 0.12 µg
Potency (Rattus norvegicus [2]): 1.2

CCNC(=O)[C@@H]1CCCN1C(=O)[C@H](CCCN=C(N)N)NC(=O)[C@H](CC(C)C)NC(=O)[C@@H](Cc1ccc2ccccc2c1)NC(=O)[C@H](Cc1ccc(O)cc1)NC(=O)[C@H](CO)NC(=O)[C@H](Cc1c[nH]c2ccccc12)NC(=O)[C@H](Cc1c[nH]cn1)NC(=O)[C@@H]1CCC(=O)N1
ED50 (Rattus norvegicus [1]): 0.22 µg
Potency (Rattus norvegicus [2]): 0.9

CC(C)C[C@H](NC(=O)[C@@H](Cc1c2ccccc2cc2ccccc12)NC(=O)[C@H](Cc1ccc(O)cc1)NC(=O)[C@H](CO)NC(=O)[C@H](Cc1c[nH]c2ccccc12)NC(=O)[C@H](Cc1c[nH]cn1)NC(=O)[C@@H]1CCC(=O)N1)C(=O)N[C@@H](CCCN=C(N)N)C(=O)N1CCC[C@H]1C(=O)NCC(N)=O
ED50 (Rattus norvegicus [1]): 0.27 µg
Potency (Rattus norvegicus [2]): 0.5
